Source: PubChem BioAssay
SR-BI HDL uptake = inhibitors of mouse SR-BI mediated HDL lipid uptake. Q61009. ldlA[mSR-BI] CHO cells, DiI-HDL uptake fluorescence, 3 h. inhibition, % at 12.5 µM. actives 0.96% (n = 320,000). AID 488896;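 active means mean replicate inhibition of at least 70% and a set share of replicates each scoring 70 or more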;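 further: 0% = median of neutral control wells and 100% = median of positive control wells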
Target sequence (Q61009 whole entry, looked up): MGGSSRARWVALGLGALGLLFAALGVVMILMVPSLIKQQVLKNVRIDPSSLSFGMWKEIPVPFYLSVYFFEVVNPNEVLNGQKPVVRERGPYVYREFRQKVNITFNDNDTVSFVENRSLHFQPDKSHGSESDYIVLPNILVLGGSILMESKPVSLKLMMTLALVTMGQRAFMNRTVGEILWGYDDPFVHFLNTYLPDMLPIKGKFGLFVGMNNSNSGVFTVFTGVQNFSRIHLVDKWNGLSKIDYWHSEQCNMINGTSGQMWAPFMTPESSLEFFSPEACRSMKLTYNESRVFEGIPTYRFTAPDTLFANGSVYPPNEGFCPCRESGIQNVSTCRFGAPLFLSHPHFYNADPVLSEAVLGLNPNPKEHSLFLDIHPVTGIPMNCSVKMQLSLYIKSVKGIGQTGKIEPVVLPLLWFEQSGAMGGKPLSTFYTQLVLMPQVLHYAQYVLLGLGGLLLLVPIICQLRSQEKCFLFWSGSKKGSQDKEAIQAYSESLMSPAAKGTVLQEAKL
ARNT-TACC3 inh = disruptors of human ARNT/TACC3 interaction; actives 0.66% (n = 390,000); AlphaScreen His-ARNT PAS-B/GST-TACC3 binding, luminescence; TACC3 fragment carries E629A point mutation; inhibition, % at 9.99 µM; AID 623870; Q9Y6A5;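 active means mean inhibition of replicates at least 50% and at least half of replicates each reaching 50%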;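 further: 0% = complete ARNT plus TACC3 wells and 100% = ARNT alone without TACC3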
CAL PDZ FP-1 = inhibitors of human CAL PDZ peptide binding | inhibition, % at 20 µM | actives 0.02% (n = 330,000) | Q9HD26 | AID 504414 | purified CAL PDZ, TMR-peptide fluorescence polarization, 1 h;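 active means highest replicate inhibition of at least 40%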;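 further: plate controls were DMSO neutral control wells for no effect and unlabeled competitor peptide control wells for full effect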
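Test system: purified CerCALP PDZ construct; Compound dosing: one concentration, 20 µM compound; Also added: TMR-labelled reporter peptide T*-PRC34 bound in PDZ groove; Read-out: inhibition from polarization loss; Controls: unlabelled peptide and DMSO controls; Signal: FP readout, S and P plane fluorescence; Incubation: 1 h at RT.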
CAL PDZ FP-2 = CAL PDZ (human) peptide binding inhibition; actives 0.92% (n = 300,000); inhibition, % at 24.9 µM; AID 602252; purified CAL PDZ, TMR-peptide fluorescence polarization, 1 h; Q9HD26;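 active means mean inhibition of at least 30% with at least half of replicates also reaching 30%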;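 further: 0% = DMSO neutral control and 100% = excess unlabeled competitor peptide PRC23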
miR122 inh = blocks miR-122 activity in Huh7 sensor cells; Huh7 miR-122 Renilla luciferase sensor, 48 h; neutral wells = 0, positive control = 100; activation (reporter increase), % at 12.5 µM; actives 0.3% (n = 340,000); AID 602342;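 active means mean replicate activation score at least 90 and every replicate individually at or above 90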;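 further: higher luciferase means less miR-122 activity so hits act as miR-122 inhibitors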
SR-BI uptake up = SR-BI HDL lipid transfer activation. actives 0.096% (n = 320,000). CHO ldlA[mSR-BI] cells, DiI-HDL uptake fluorescence, 3 h; 100 = double the neutral-control signal. activation, % at 12.5 µM;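 active means mean replicate activation of at least 60% and every replicate at or above 60%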;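 further: 0% = median plate neutral-control signal and 100% = twice that signal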
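Material: SR-BI-overexpressing, LDLR-lacking CHO cells; schedule: compound exposure 3 h, 37 °C; reagent: DiI-labelled HDL at 10 µg/mL final; technique: bottom-read fluorescence, 550/595 nm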
AlphaScreen ctr = interferes with AlphaScreen signal, flagging false ARNT-TACC3 hits. shares compounds with ARNT-TACC3 inh. His-ARNT PASB-GST AlphaScreen artifact counter-screen, luminescence. AID 651705. actives 50% (n = 1,200). AC50, µM (titrated, usually from 68 µM), without a hit: top-dose activity change, negative = signal decrease;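 active means every separate test run was called active for a drop in luminescence, with AC50 within twice the top valid dose, actives reach about 71 µM in these data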
Numbers without * were called inactive; . = no result given; [ ] = another dose, or the depositor's remark. The list is not random: actives were taken first. Their share in the collection is about 2.1%.

SMILES | SR-BI HDL uptake | ARNT-TACC3 inh | CAL PDZ FP-1 | CAL PDZ FP-2 | miR122 inh | SR-BI uptake up | AlphaScreen ctr
O=[N+]([O-])c1cccc(/C=N/Nc2nc(NCc3ccccc3)nc(N3CCOCC3)n2)c1O | -14.6 | 59.1* | 2.0 | 4.0 | . | 14.6 | 14.2µM*
Cc1cccc(C)c1Nc1c(-c2ccccn2)nc2ccccn12 | 13.9 | 65.1* | -0.4 | -7.4 | -12.6 | -13.9 | 18.4µM*
CN(C)c1ccc2c(c1)[C@@H]1C[C@@H](CC(=O)N3CCOCC3)O[C@@H](CO)[C@@H]1O2 | . | 69.9* | . | . | 0.6[16.7 µM] | . | -8.3%[38 µM]
C[C@@H]1CN([C@H](C)CO)S(=O)(=O)c2ccc(C#Cc3ccccc3F)cc2O[C@H]1CN(C)C(=O)Cc1cccnc1 | . | -3.6 | . | . | 6.2[16.7 µM] | . | .
COc1ccc(NC(=S)NCCN2CCOCC2)cc1 | 1.3 | 7.8 | -0.2 | 0.8 | 1.3 | -1.3 | .
CN(c1ccc(Cl)cc1)S(=O)(=O)c1nnc(NC(=O)c2ccco2)s1 | -5.5 | 1.2 | -1.7 | -5.3 | -5.1 | 5.5 | .
c1ccc(-c2cnnc(-c3ccccn3)n2)cc1 | -19.5 | 57.1* | -1.7 | -5.0 | -11.5 | 19.5 | 26.3µM*
COc1cc([N+](=O)[O-])ccc1NC(=O)Nc1cnccn1 | 12.2 | -4.6 | -0.8 | . | -6.8 | -12.2 | .
COc1cc(C2C(C#N)=C(N)Oc3n[nH]c(C)c32)ccc1OC(=O)c1ccccc1 (stereo not drawn) | -20.0 | 60.3* | -3.3 | -1.1 | . | 20.0 | -26.4%
Cc1nnc(SCC(=O)c2ccc([N+](=O)[O-])cc2)s1 | 2.2 | 2.8 | -0.1 | . | . | -2.2 | .
CCCc1nnc(NS(=O)(=O)c2ccc(C)cc2)o1 | -10.6 | 63.5* | 1.3 | 0.3 | 9.7 | 10.6 | -0.3%
Cc1ccc2[nH]c3c(c2c1)CCCC3NCCO (stereo not drawn) | -1.8 | 43.1* | -0.5 | . | -1.9 | 1.8 | -22.2%
Cc1ccc(Nc2nc(-c3ccccn3)nnc2-c2ccccc2)cn1 | . | . | . | . | . | . | 0.424µM*
Cc1ccsc1C(=O)Nc1nnc(-c2ccco2)o1 | 2.4 | 53.5* | -1.1 | 2.1 | 8.4 | -2.4 | 48.1µM*
C[C@@H]1CN([C@@H](C)CO)C(=O)c2cc(Br)cnc2O[C@@H]1CN(C)Cc1ccc(C(=O)O)cc1 | . | -9.3 | . | . | . | . | .
CCCC(=O)NC(c1ccc(N(C)C)cc1)c1ccc2cccnc2c1O (stereo not drawn) | -16.6 | 60.1* | 0.3 | . | -23.6 | 16.6 | 17.9µM*
O=C(Nc1ccc(Cl)c(S(=O)(=O)N2CCOCC2)c1)c1ccccn1 | 1.6 | . | -1.8 | . | . | -1.6 | .
O=C(Cn1nc(Cc2cccnc2)c2ccccc2c1=O)Nc1ccccc1F | 10.2 | -8.8 | 0.7 | -3.0 | 7.7 | -10.2 | .
O=C(NCCCN1CCOCC1)c1cc(-c2ccccc2)on1 | -38.3 | -0.3 | -1.3 | -1.0 | -3.4 | 38.3 | 9.6%[38 µM]
CCOC(=O)N1CCC(=NNc2ncc(C(F)(F)F)cc2Cl)CC1 | 24.3 | 0.6 | -1.1 | -2.7 | -15.3 | -24.3 | .
CCOc1ccccc1CNC(=O)C1CCN(c2nn3c(=O)cc(C)nc3s2)CC1 | 64.9 | 7.0 | -0.1 | . | -0.9 | -64.9 | .
c1ccc(-c2nnc(-c3ccccn3)nc2NCC2CC2)cc1 | . | . | . | . | . | . | 1.04µM*
COc1ccc(/C=N\NC(=S)SCN2C(=O)C3CCC(C)(C2=O)C3(C)C)cc1 (stereo not drawn) | -15.4 | 7.1 | -1.9 | 0.3 | -2.6 | 15.4 | .
CC(=O)N(C)C1=C(O)c2ccccc2C(=O)C1=O | -4.2 | 11.5* | -1.4 | -1.1 | -2.0 | 4.2 | 5.3%
O=C(C[C@@H]1C=C[C@@H](NS(=O)(=O)c2ccccc2)[C@@H](CO)O1)N1CCc2ccccc2C1 | . | 1.4 | . | . | . | . | .
SMILES | SR-BI HDL uptake | ARNT-TACC3 inh | CAL PDZ FP-1 | CAL PDZ FP-2 | miR122 inh | SR-BI uptake up | AlphaScreen ctr
O=C(CSc1cccc2cccnc12)N1CCCC1 | -5.7 | 87.3* | . | -2.2 | -3.6 | 5.7 | 10.2µM*
Cc1cccc(Oc2nc(-c3ccccn3)nc3ccccc23)c1 | -3.8 | 64.7* | -2.5 | -2.9 | 3.9 | 3.8 | -17.8%
C[C@H]1CN([C@@H](C)CO)C(=O)c2cc(C#Cc3ccccc3F)cnc2O[C@@H]1CN(C)C(=O)Cc1cccnc1 | . | -2.7 | . | . | . | . | .
O=C(N[C@@H]1CC[C@@H](CCn2cc(-c3ccccn3)nn2)O[C@@H]1CO)c1cccnc1 | . | 80.8* | . | . | . | . | 44.1µM*
COc1ccc(-c2oc3cc(O)c(OC)c(O)c3c(=O)c2OC)cc1O | -3.9 | 56.2* | -1.9 | -1.7 | 61.3 | 3.9 | -37.4%
CCc1c(C)nc(Nc2nc(C)c3ccc(OC)cc3n2)[nH]c1=O | 8.1 | 50.7* | -7.1 | 8.8 | -4.9 | -8.1 | -37.5%
COc1ccc(NC(=O)N(C)C[C@@H]2OCCCC[C@@H](C)Oc3ccc(NS(=O)(=O)c4ccccc4)cc3C(=O)N([C@H](C)CO)C[C@H]2C)cc1 | . | 16.6 | . | . | -5.5[16.7 µM] | . | .
CNC[C@@H]1OCCCC[C@H](C)Oc2ccc(NC(=O)Cc3ccccc3)cc2C(=O)N([C@@H](C)CO)C[C@@H]1C | . | -5.1 | . | . | -5.2[16.7 µM] | . | .
CCOc1ccc(NC(=O)CCSc2nc3c(c(CC)c2C#N)C(=O)CC(C)(C)C3)cc1 | 0.5 | 1.6 | 0.8 | -1.7 | 4.3 | -0.5 | .
C[C@H](CO)N1C[C@H](C)[C@@H](CN(C)C(=O)Nc2ccc(F)cc2)OCc2ccccc2-c2c(n(C)c3ccccc23)C1=O | . | 26.8 | . | . | . | . | .
Cc1cc(C)n2nc(-c3cccc(Br)c3)cc2n1 | 14.9 | 51.3* | -5.3 | 7.0 | 17.0 | -14.9 | 8.2%
Cc1ccc(Nc2nc(N)nc(CN3CCN(C)CC3)n2)cc1 | -21.2 | 17.1 | -1.6 | 0.6 | -6.6 | 21.2 | .
N#CCC(=O)N/N=C\c1ccccc1OC/C=C/c1ccccc1 | 24.1 | 63.7* | -1.6 | -1.7 | . | -24.1 | 54.6µM*
COc1ccc(-c2nc(-c3ccccc3OC)no2)cc1OC | 64.8 | -5.5 | -4.1 | 5.4 | -13.4 | -64.8 | .
Cc1ccc(S(=O)(=O)CCC(=O)Nc2nc(-c3ccccn3)cs2)cc1 | -0.9 | 80.3* | 0.7 | -4.1 | 11.1 | 0.9 | 71.4µM*
Cc1ccccc1Oc1nc(-c2ccccn2)nc2ccccc12 | 7.1 | 50.9* | -1.1 | -4.2 | -11.9 | -7.1 | -21.3%
COc1cc2c3c(c1)/C(=C1/SC(NC(C)=O)=NC1=O)C(=O)N3C(C)(C)C=C2C | 19.7 | 5.2 | 0.0 | 3.1 | -5.3 | -19.7 | .
N/C(=N\OS(=O)(=O)c1ccc(Cl)cc1)c1ccccn1 | -13.0 | 53.1* | -3.0 | -5.6 | . | 13.0 | -18.3%
COc1ccc([Si](C)(C)[C@@H]2[C@@H](CCO)O[C@]3(C(=O)N4c5c(cc(OC)cc53)C(C)=CC4(C)C)[C@H]2C)cc1 | . | 52.1* | . | . | . | . | 9.01µM*
CCCc1cn(CC[C@@H]2CC[C@H](NC(=O)C3CCC3)[C@@H](CO)O2)nn1 | . | -5.4 | . | . | . | . | .
Cc1ccc(CNS(=O)(=O)c2ccc3c(c2)CCN3C(=O)C2CCC2)cc1 | -12.1 | -9.8 | -0.1 | -2.5 | -0.6 | 12.1 | .
